The text below walks through data of ChEMBL document CHEMBL4706572, “Benzyl and benzoyl benzoic acid inhibitors of bacterial RNA polymerase-sigma factor interaction” (Eur J Med Chem, 2020).

Molecules are shown by their SMILES. Values after ≈ are worked out from the molar mass of the structure shown. Active and inactive are the calls of the source.

The test system of test [1] is Staphylococcus aureus. Kind of test: Antibacterial activity against Staphylococcus aureus ATCC 29213 after 20 hrs by CLSI based-broth microdilution method. It counts as functional. The essentials:
(§1)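 Broth microdilution in cation-adjusted Mueller-Hinton broth. Two-fold serial dilutions from 256 μg/mL down to 0.5 μg/mL. Inoculum approx. 5 × 10^5 CFU/mL. Incubated 20 h at 37 °C. MIC taken as the lowest concentration with no observable growth.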
In general terms: In broth dilution the organism is exposed to a series of concentrations in liquid medium.

Test [2] deals with Staphylococcus aureus. In words: Inhibition of RNAP/sigma factor interaction in Staphylococcus aureus ATCC 29213 assessed as reduction in total RNA level by fluorimetric method. The essentials:
(§2)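 S. aureus ATCC 29213 master culture started at OD600 0.1 at 37 °C with shaking at 175 rpm. At OD600 0.2 it was split and given compound or control at ¼ and ⅛ MIC, plus a drug-free culture. Cells harvested when the control reached OD600 0.6, with volumes normalized to OD600 0.6 equivalent. DNA and RNA measured by Qubit fluorometry, protein by BCA; triplicate.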

The subject of test [3] is Clostridioides difficile. In words: Antibacterial activity against Clostridium difficile ribotype 002 assessed as reduction in bacterial toxin B production at sub-inhibitory concentration incubated for 48 hrs under anaerobic condition by ELISA. It counts as functional, organism-based. The method, boiled down: (§3)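 Incubated anaerobically at 37 °C for 48 h. Supernatants cleared at 10,000 × g for 2 min. TcdA and TcdB quantified by commercial ELISA, normalized to drug-free control. Duplicate, with technical and biological repeats.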
(In general: In an ELISA, binding on a coated surface is turned into a signal by an enzyme label.)

In test [4] the test system is Streptococcus agalactiae. Kind of test: Antibacterial activity against Streptococcus agalactiae ATCC 12386 after 20 hrs by CLSI based-broth microdilution method. It is filed as functional. The method, boiled down: (§4)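 Streptococci tested in Brain Heart Infusion broth. Two-fold dilutions from 256 to 0.5 μg/mL, inoculum approx. 5 × 10^5 CFU/mL. Incubated 20 h at 37 °C. MIC is the lowest concentration without visible growth.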

Test [5] concerns Streptococcus pneumoniae. In words: Antibacterial activity against Streptococcus pneumoniae ATCC 49619 after 20 hrs by CLSI based-broth microdilution method. It is filed as functional. The essentials: as §4
The test system of test [6] is Staphylococcus aureus. In words: Antibacterial activity against Staphylococcus aureus ATCC 25923 after 20 hrs by CLSI based-broth microdilution method. It counts as functional. The method, boiled down:
as §1

Test [7] has as its system Staphylococcus aureus. In words: Inhibition of RNAP/sigma factor interaction in Staphylococcus aureus ATCC 29213 assessed as total DNA level at 1/4 to 1/8 times MIC by fluorimetric method. The method, boiled down:
as §2

Test [8] relates to Bacillus subtilis. Kind of test: Inhibition of GFP-fused RNAP subunit beta' interaction with sigma factor A in Bacillus subtilis BS1048 assessed as nucleoid delocalization at half MIC incubated for 15 mins by confocal microscopy. The method, boiled down:
(§5)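 B. subtilis BS1048 (RpoC-GFP) grown from a single colony in LB at 37 °C to OD600 ~0.6. […] Cells mounted on 1.2% agarose under a coverslip and imaged by confocal microscopy with a 63×/1.3 oil objective for RNAP-GFP localization relative to the nucleoid.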

Test [9] has as its system Bacillus subtilis. Kind of test: Antibacterial activity against Bacillus subtilis BS1048 after 20 hrs by CLSI based broth microdilution method. It is filed as functional. The essentials: (§6)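 Broth microdilution MIC. Two-fold serial dilutions from 256 μg/mL down to 0.5 μg/mL. Inoculum approx. 5 × 10^5 CFU/mL. Read after 20 h at 37 °C. MIC is the lowest concentration with no observable growth.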

Test [10] has as its system Enterococcus faecalis. Kind of test: Antibacterial activity against Enterococcus faecalis ATCC 19433 after 20 hrs by CLSI based-broth microdilution method. It is filed as functional. The method, boiled down:
as §6

Test [11] has as its system Clostridioides difficile. In words: Antibacterial activity against Clostridium difficile ribotype 027 assessed as reduction in bacterial toxin B production at sub-inhibitory concentration incubated for 48 hrs under anaerobic condition by ELISA. It counts as functional, organism-based. The method, boiled down:
as §3

Test [12] concerns Streptococcus pyogenes. In words: Antibacterial activity against Streptococcus pyogenes ATCC 19615 after 20 hrs by CLSI based-broth microdilution method. It counts as functional. The method, boiled down: as §4
Test [13] has as its system Clostridioides difficile. In words: Antibacterial activity against Clostridium difficile ribotype 027 assessed as reduction in bacterial toxin A production at sub-inhibitory concentration incubated for 48 hrs under anaerobic condition by ELISA. It is filed as functional, organism-based. The method, boiled down: as §3
The subject of test [14] is Clostridioides difficile. Kind of test: Antibacterial activity against Clostridium difficile ATCC 9689 assessed as reduction in bacterial toxin B production at sub-inhibitory concentration incubated for 48 hrs under anaerobic condition by ELISA. It is filed as functional, organism-based. The note with it: ATCC 9689 = DSM 1296. The method, boiled down: as §3
Test [15] deals with Bacillus subtilis. In words: Inhibition of GFP-fused RNAP subunit beta' interaction with sigma factor A in Bacillus subtilis BS1048 assessed as alteration in transcriptional complex localization by measuring diffusion of fluorescent signal into cytosol at 1 to 2 times MIC incubated for 15 mins by confocal microscopy. It counts as subcellular. The essentials: as §5
Test [16] in a line: Antibacterial activity against Staphylococcus saprophyticus ATCC 15305 after 20 hrs by CLSI based-broth microdilution method. It counts as functional, Staphylococcus saprophyticus subsp. saprophyticus. The method, boiled down:
as §1

The subject of test [17] is Staphylococcus aureus. In words: Inhibition of RNAP/sigma factor interaction in Staphylococcus aureus ATCC 29213 assessed as reduction in total protein level at 1/4 to 1/8 times MIC by fluorimetric method.
The test system of test [18] is Clostridioides difficile. In words: Antibacterial activity against Clostridium difficile ribotype 002 assessed as reduction in bacterial toxin A production at sub-inhibitory concentration incubated for 48 hrs under anaerobic condition by ELISA. It is filed as functional, organism-based. The essentials:
as §3

In test [19] the test system is Staphylococcus epidermidis. In words: Antibacterial activity against Staphylococcus epidermidis ATCC 12228 after 20 hrs by CLSI based-broth microdilution method. It counts as functional. The essentials: as §1
The subject of test [20] is Clostridioides difficile. Kind of test: Antibacterial activity against Clostridium difficile ATCC 9689 assessed as reduction in bacterial toxin A production at sub-inhibitory concentration incubated for 48 hrs under anaerobic condition by ELISA. The note with it: ATCC 9689 = DSM 1296. It is filed as functional, organism-based. The method, boiled down:
as §3

For orientation: MIC means the smallest concentration in the dilution series that meets the test's criterion for growth inhibition. Low values mean greater potency, high ones weaker potency. In the case of `O=C(O)c1ccc(C(F)(F)F)cc1C(=O)c1ccc(Sc2ccc(Cl)c(Cl)c2)c([N+](=O)[O-])c1`, the MIC stood at 4 µg/mL (≈ 7.75 µM) in test [1]; 4 µg/mL (≈ 7.75 µM) in test [4]; 2 µg/mL (≈ 3.87 µM) in test [5]; 4 µg/mL (≈ 7.75 µM) in test [6]; 2 µg/mL (≈ 3.87 µM) in [9]; 8 µg/mL (≈ 15.5 µM) in [10]. Also, the MIC stood at 4 µg/mL (≈ 7.75 µM) in test [12], 1 µg/mL (≈ 1.94 µM) in test [16] and 0.5 µg/mL (≈ 0.968 µM) in [19]. Further, the inhibition result in [2] was “Dose-dependent effect”. Besides, the Activity result in test [3], in test [11], in test [13], in test [14], in test [18] and in [20] was “Dose-dependent effect” in each case. Also, the inhibition result in test [7] is “inactive”. The inhibition entry in [8], in test [15] and in test [17] was “Active” each time.
